31 compounds from ChEMBL document CHEMBL1140794, “Discovery of 3-aryl-3-methyl-1H-quinoline-2,4-diones as a new class of selective 5-HT6 receptor antagonists” (Bioorg Med Chem Lett, 2008) can be followed below.

Experiment [1] concerns the target T1, 5-hydroxytryptamine receptor 6 (Homo sapiens, UniProt P50406). The experiment in a line: Displacement of [3H]LSD from human cloned 5HT6 receptor expressed in HEK293 cells. Type of experiment: cell-based. (In general: In a radioligand displacement assay an active substance lowers the binding of a labelled ligand.)
Experiment [2] addresses 5-hydroxytryptamine receptor 7 (Homo sapiens, UniProt P34969). The experiment in a line: Displacement of [3H]LSD from human cloned 5HT7 receptor.
In experiment [3] the target is T2, D(4) dopamine receptor (Homo sapiens, UniProt P21917).
T2 sequence (P21917 whole entry): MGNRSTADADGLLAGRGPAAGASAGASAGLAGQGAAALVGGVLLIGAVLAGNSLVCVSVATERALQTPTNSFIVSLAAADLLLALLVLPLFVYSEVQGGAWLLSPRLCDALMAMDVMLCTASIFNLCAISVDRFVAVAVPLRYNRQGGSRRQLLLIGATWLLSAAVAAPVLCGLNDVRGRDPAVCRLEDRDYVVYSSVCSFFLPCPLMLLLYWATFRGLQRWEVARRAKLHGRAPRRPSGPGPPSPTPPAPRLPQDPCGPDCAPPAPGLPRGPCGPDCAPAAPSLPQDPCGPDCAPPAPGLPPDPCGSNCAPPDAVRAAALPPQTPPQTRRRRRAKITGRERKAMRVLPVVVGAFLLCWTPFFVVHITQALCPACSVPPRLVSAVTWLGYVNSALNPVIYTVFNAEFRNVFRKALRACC
The experiment in a line: Displacement of [3H]spiperone from human cloned dopamine D4 receptor.

Experiment [4] has as its target 5-hydroxytryptamine receptor 2A (Homo sapiens, UniProt P28223). The experiment in a line: Displacement of [3H]ketanserin from human cloned 5HT2A receptor.
The target in experiment [5] is T3, 5-hydroxytryptamine receptor 1A (Homo sapiens, UniProt P08908).
T3 sequence (P08908 whole entry): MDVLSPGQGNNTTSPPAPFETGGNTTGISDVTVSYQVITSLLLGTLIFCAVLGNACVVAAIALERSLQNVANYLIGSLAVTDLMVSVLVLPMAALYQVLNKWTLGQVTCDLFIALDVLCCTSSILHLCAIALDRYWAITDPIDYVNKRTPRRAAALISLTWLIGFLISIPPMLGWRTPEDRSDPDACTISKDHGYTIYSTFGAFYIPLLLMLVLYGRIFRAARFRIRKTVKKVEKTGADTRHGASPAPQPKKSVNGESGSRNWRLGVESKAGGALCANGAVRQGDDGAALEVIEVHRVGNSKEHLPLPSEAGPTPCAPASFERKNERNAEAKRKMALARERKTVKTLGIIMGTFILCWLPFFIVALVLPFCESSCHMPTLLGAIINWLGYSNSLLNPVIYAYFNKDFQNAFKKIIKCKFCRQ
The experiment in a line: Displacement of [3H]8-OH-DPAT from human cloned 5HT1A receptor.

Experiment [6] deals with D(1A) dopamine receptor (Homo sapiens, UniProt P21728). The experiment in a line: Displacement of [3H]SCH-23390 from human cloned dopamine D1 receptor.
In experiment [7] the target is T4, 5-hydroxytryptamine receptor 2C (Homo sapiens, UniProt P28335).
T4 sequence (P28335 whole entry): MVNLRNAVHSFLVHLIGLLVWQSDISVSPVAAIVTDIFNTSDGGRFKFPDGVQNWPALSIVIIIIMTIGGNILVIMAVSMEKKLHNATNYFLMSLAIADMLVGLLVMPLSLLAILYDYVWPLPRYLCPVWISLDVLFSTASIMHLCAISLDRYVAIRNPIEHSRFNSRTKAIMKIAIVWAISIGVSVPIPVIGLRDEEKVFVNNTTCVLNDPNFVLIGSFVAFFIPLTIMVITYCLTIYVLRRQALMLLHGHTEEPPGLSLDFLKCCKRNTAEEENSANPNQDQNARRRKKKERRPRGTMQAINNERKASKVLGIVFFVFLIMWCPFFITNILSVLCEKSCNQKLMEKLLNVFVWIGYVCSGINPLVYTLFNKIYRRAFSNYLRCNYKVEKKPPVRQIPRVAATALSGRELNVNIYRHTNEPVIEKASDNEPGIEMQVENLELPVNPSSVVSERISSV
The experiment in a line: Displacement of [3H]mesulergine from human cloned 5HT2C receptor.

Experiment [8] addresses D(2) dopamine receptor (Homo sapiens, UniProt P14416). The experiment in a line: Displacement of [3H]spiperone from human cloned dopamine D2 receptor.
Experiment [9] deals with D(3) dopamine receptor (Homo sapiens, UniProt P35462). The experiment in a line: Displacement of [3H]spiperone from human cloned dopamine D3 receptor.
In experiment [10] the target is T1, 5-hydroxytryptamine receptor 6. The experiment in a line: Antagonist activity at human cloned 5HT6 receptor expressed in HeLa cells assessed as inhibition of 5-HT-stimulated cAMP accumulation after 20 mins by enzyme-immunoassay. In kind it is functional, cell-based. In short, it runs like this:
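[…] and test compounds were added to HBSS (pH 7.4) containing 1 mM MgCl₂, 1 mM CaCl₂ and 1-methyl-3-isobutylxanthine (IBMX) at 100. After 20 min at 37 °C, intracellular cAMP was measured by enzyme immunoassay. Compounds that inhibited 5-HT-stimulated cAMP accumulation were classed as antagonists.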
Background: Changes in cAMP serve as a functional read-out for many G protein-coupled receptors.

A value given as a limit tells only on which side of the number the result lay.

Chain of D(1A) dopamine receptor (P21728 whole entry): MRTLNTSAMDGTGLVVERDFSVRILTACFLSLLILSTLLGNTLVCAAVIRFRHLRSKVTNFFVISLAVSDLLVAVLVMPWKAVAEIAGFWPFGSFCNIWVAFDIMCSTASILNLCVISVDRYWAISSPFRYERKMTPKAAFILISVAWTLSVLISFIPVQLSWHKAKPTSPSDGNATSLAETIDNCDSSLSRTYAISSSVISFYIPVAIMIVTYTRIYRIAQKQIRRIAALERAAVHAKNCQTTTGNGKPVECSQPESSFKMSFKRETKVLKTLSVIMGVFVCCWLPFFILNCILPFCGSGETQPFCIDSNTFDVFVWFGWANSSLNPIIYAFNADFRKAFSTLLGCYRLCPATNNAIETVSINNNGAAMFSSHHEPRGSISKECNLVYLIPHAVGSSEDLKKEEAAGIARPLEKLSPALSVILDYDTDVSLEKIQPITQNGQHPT
Chain of D(3) dopamine receptor (P35462 whole entry): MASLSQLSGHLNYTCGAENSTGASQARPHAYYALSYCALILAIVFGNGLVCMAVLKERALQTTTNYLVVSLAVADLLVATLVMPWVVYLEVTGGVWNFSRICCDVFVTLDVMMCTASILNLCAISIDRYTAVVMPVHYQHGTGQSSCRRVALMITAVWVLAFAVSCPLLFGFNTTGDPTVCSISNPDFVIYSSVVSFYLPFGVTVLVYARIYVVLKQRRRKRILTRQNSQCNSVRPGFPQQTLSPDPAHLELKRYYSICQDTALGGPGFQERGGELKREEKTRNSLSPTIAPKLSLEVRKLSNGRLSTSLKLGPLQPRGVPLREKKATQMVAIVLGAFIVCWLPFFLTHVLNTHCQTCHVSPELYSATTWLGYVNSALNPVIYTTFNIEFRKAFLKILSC
T1 sequence (P50406 whole entry): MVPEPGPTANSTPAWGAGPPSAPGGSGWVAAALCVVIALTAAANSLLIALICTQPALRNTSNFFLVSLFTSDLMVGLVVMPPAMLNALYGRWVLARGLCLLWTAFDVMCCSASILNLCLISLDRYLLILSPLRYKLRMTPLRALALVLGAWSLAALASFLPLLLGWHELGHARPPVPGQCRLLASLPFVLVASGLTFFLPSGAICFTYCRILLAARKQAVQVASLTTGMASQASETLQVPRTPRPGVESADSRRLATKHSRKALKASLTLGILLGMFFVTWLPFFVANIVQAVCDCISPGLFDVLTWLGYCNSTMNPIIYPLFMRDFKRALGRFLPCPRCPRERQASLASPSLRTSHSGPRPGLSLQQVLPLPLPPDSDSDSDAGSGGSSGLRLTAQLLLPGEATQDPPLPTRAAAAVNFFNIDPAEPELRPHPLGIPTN
Chain of D(2) dopamine receptor (P14416 whole entry): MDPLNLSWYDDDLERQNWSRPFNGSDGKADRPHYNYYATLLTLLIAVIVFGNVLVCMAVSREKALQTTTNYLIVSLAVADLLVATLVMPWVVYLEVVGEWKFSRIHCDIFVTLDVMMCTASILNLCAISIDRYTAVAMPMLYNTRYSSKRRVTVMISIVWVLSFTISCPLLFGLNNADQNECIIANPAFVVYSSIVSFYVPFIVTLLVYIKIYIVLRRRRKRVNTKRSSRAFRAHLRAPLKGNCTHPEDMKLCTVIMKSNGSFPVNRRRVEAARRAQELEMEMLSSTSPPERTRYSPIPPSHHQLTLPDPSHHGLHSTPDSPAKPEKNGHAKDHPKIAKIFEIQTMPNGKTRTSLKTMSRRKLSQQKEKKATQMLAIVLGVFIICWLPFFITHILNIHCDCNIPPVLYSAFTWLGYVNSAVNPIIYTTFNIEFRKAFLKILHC
Chain of 5-hydroxytryptamine receptor 7 (P34969 whole entry): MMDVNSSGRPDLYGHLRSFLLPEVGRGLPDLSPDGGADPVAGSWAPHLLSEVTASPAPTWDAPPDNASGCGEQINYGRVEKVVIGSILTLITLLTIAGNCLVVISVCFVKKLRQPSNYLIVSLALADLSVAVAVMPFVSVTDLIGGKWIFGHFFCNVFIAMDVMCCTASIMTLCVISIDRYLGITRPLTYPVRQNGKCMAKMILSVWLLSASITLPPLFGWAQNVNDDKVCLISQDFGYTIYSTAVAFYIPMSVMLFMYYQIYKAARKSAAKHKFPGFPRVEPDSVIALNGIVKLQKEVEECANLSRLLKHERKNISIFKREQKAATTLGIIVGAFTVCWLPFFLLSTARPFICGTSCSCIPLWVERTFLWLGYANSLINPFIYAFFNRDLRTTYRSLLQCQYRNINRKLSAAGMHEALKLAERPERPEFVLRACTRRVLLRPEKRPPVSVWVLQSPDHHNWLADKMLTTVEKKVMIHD
Chain of 5-hydroxytryptamine receptor 2A (P28223 whole entry): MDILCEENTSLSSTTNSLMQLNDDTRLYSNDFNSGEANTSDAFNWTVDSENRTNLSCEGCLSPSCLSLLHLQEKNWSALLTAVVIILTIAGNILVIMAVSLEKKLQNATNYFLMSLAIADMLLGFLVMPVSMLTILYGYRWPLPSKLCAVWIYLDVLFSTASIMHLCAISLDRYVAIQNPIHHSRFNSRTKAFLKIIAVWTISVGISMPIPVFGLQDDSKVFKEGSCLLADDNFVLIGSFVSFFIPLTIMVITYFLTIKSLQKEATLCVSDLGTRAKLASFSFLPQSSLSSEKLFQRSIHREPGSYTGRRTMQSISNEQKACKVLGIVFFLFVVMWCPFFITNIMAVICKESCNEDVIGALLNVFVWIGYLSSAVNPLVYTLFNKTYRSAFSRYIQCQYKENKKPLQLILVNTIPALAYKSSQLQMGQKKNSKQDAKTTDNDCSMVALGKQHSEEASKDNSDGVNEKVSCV

With `COc1cc(Br)c2c(c1)NC(=O)C(C)(c1ccccc1)C2=O` (stereo not drawn), in [1], the Ki came to 73.2 nM.

On to `CN(C)c1cc(Cl)c2c(c1)NC(=O)C(C)(c1ccccc1)C2=O` (stereo not drawn), for which, in [1], the inhibition constant Ki stood at 715 nM.

In turn, `CC1(c2ccc(Cl)cc2)C(=O)Nc2cc(Cl)cc(Cl)c2C1=O` (stereo not drawn) registered a Ki in experiment [1] of 877 nM.

As to `CC1(c2ccccc2)C(=O)Nc2cc(Br)cc(Br)c2C1=O` (stereo not drawn), in experiment [1], the affinity corresponds to a Ki of 197 nM.

`CN(C)c1ccc(C2(C)C(=O)Nc3cc(Cl)cc(Cl)c3C2=O)cc1` (stereo not drawn) registered a Ki in [1] of 346 nM.

In the case of `CC1(c2ccc(I)cc2)C(=O)Nc2cc(Cl)cc(Cl)c2C1=O` (stereo not drawn), the affinity in experiment [1] corresponds to a Ki of 952 nM.

`CCNc1ccc(C2(C)C(=O)Nc3cc(Cl)cc(Cl)c3C2=O)cc1` (stereo not drawn) yielded a Ki in experiment [1] of 28.3 nM.

As to `CC1(c2cccc(OCc3ccccc3)c2)C(=O)Nc2cc(Cl)cc(Cl)c2C1=O` (stereo not drawn), the Ki in experiment [2] is 600 nM; in experiment [3], above 10000 nM; in [4] it was 720 nM; in experiment [5], 170 nM; in experiment [6], 120 nM; in experiment [7] it was above 10000 nM. Besides, the inhibition constant Ki in experiment [1] is 82.4 nM; in experiment [8], above 10000 nM; in [9], above 10000 nM.

In experiment [1], `COc1ccc(C2(C)C(=O)Nc3cc(Cl)cc(Cl)c3C2=O)cc1[N+](=O)[O-]` (stereo not drawn) gave a Ki above 1000 nM.

In the case of `CC1(c2ccccc2)C(=O)Nc2cc(Cl)c(Cl)cc2C1=O` (stereo not drawn), the Ki in [1] is above 1000 nM.

On to `CC1(c2ccccc2)C(=O)Nc2c(Br)cc(Br)cc2C1=O` (stereo not drawn), for which, in experiment [1], the Ki is above 1000 nM.

As to `COc1ccc(C2(C)C(=O)Nc3cc(Cl)cc(Cl)c3C2=O)cc1` (stereo not drawn), affinity in [1] was put at a Ki of 147 nM.

`CC1(c2ccc(O)c([N+](=O)[O-])c2)C(=O)Nc2cc(Cl)cc(Cl)c2C1=O` (stereo not drawn): the Ki in experiment [1] is above 1000 nM.

On to `CC1(c2ccc(O)cc2)C(=O)Nc2cc(Cl)cc(Cl)c2C1=O` (stereo not drawn), for which the Ki in experiment [2], in experiment [3], in experiment [4], in [5], in [6] and in [7] was above 10000 nM in each case. The results for the Ki in experiment [1], in [8] and in experiment [9] were 12.3 nM, above 10000 nM and above 10000 nM, respectively. Also, the IC50 in [10] was 615 nM.

`CC1(c2ccc(N)cc2)C(=O)Nc2cc(Cl)cc(Cl)c2C1=O` (stereo not drawn) gave a Ki in [1] of 156 nM.

As to `CC1(c2ccc(O)c(Br)c2)C(=O)Nc2cc(Cl)cc(Cl)c2C1=O` (stereo not drawn), the Ki in experiment [1] turned out to be 77.5 nM.

In experiment [1], `COc1ccc([C@]2(C)C(=O)Nc3cc(Cl)cc(Cl)c3C2=O)cc1` displayed a Ki of 293 nM.

Consider `COc1ccc([C@@]2(C)C(=O)Nc3cc(Cl)cc(Cl)c3C2=O)cc1`, for which the Ki in experiment [1] turned out to be 893 nM.

Compound `CC1(c2ccccc2)C(=O)Nc2ccccc2C1=O` (stereo not drawn) showed a Ki in experiment [1] above 1000 nM.

For the compound `CNc1ccc(C2(C)C(=O)Nc3cc(Cl)cc(Cl)c3C2=O)cc1` (stereo not drawn), the Ki in experiment [1] turned out to be 257 nM.

Compound `CCN(CC)c1ccc(C2(C)C(=O)Nc3cc(Cl)cc(Cl)c3C2=O)cc1` (stereo not drawn) returned a Ki in experiment [1] of 9.2 nM.

`CC1(c2ccc(OCc3ccccc3)c(Br)c2)C(=O)Nc2cc(Cl)cc(Cl)c2C1=O` (stereo not drawn) had a Ki in [1] above 1000 nM.

`CC1(c2ccccc2)C(=O)Nc2cc(Cl)ccc2C1=O` (stereo not drawn): the Ki in experiment [1] was above 1000 nM.

As for `COc1cc(Cl)c2c(c1)NC(=O)C(C)(c1ccccc1)C2=O` (stereo not drawn), the Ki in experiment [1] came out at 345 nM.

Turning to `CC1(c2ccc(Br)cc2)C(=O)Nc2cc(Cl)cc(Cl)c2C1=O` (stereo not drawn), affinity in experiment [1] was put at a Ki of 304 nM.

For the compound `CC1(c2cccc(O)c2)C(=O)Nc2cc(Cl)cc(Cl)c2C1=O` (stereo not drawn), the inhibitory constant (Ki) in experiment [2] is above 10000 nM; in experiment [3] it was above 10000 nM; in experiment [4], above 10000 nM; in [5] it was above 10000 nM; in experiment [6], 1810 nM; in experiment [7], above 10000 nM. For the same compound, the figures for the Ki in [1], in experiment [8] and in [9] were 30.1 nM, above 10000 nM and above 10000 nM, respectively.

In experiment [1], `CC1(c2ccc([N+](=O)[O-])cc2)C(=O)Nc2cc(Cl)cc(Cl)c2C1=O` (stereo not drawn) came in with a Ki above 1000 nM.

`COc1cc2c(c(OC)c1)C(=O)C(C)(c1ccccc1)C(=O)N2` (stereo not drawn) came in with a Ki in [1] of 728 nM.

Take `COc1ccc(NS(=O)(=O)c2sc3ccc(Cl)cc3c2C)cc1N1CCNCC1`: the inhibition constant Ki in experiment [3] came to 130 nM; in [4], 1740 nM; in [6] it was 120 nM; in experiment [7] it was 530 nM; in experiment [8], 460 nM.

As to `CNc1cc(NS(=O)(=O)c2ccc(N)cc2)cc(NC)n1`, in [1], the affinity corresponds to a Ki of 512 nM.

Consider `CC1(c2ccccc2)C(=O)Nc2cc(Cl)cc(Cl)c2C1=O` (racemic), for which the Ki in experiment [2], in experiment [3], in [4], in experiment [5], in experiment [6] and in [7] was above 10000 nM each time. The Ki in [1] was 54.7 nM; in experiment [8], above 10000 nM; in experiment [9] it was above 10000 nM.

The Ki is a measure of affinity in units of concentration, obtained from inhibition or displacement. A word on the IC50: it is the concentration that gives 50% inhibition.
